A1 apoptosis 2 = blocks A1, raising caspase activity; MEF A1-2A-BIM cells, caspase-Glo luminescence, 3 h; percent of clofoctol response, DMSO zero; 24,000 tested, under 10 active; caspase activation, % (no concentration beside the values); in the data active means caspase activation above about 5.9%
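system = A1-2A-BIM-expressing MEF cells | quantity = 2500 MEF cells/well | dosing = 50 nL compound per well, pinned | schedule = overnight cell settling, then 3 h compound exposure, 37 °C | signal = luminescence from DEVD-luciferin Caspase-Glo reagent, 1:1 in 50 mM HEPES, 1 h RT | read-out = Caspase-3/7 activation, seen as rise in luminescence signal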
T cruzi intra = intracellular Trypanosoma cruzi inhibition; intracellular Trypanosoma cruzi in host cells, plate reader; activity score (inhibition), % at 5.01 µM; hit rate 4.9% among 22,000; in the data active means activity score above about 55%;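 further: parasites and compound incubated about four days before reading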
INS-1E ATP HTS = preserves ATP levels in cytokine-treated INS-1E cells. INS-1E cytokine-induced death, ATP luminescence, 48 h; normalised: neutral wells 0, positive control 100. hit rate 0.1% among 20,000. protection from cytokine-induced ATP loss, % at 10 µM. AID 488910;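 active means mean replicate protection from cytokine-induced ATP loss at least 50% and at least 75% of replicates each reaching 50%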
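Assay system: INS-1E rat cells / Quantity: 8000 cells per well / Medium: RPMI without phenol red, 5% FBS / Probe or stimulus: three-cytokine cocktail (IFN-γ, TNF-α, IL-1β) / Dosing: one compound concentration, pin transfer / Timing: 48 h co-treatment, 10 min post-lysis read / Technique: CellTiter-Glo luminescence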
A number is an active result; n = inactive; x = no result given. The full list was thinned out, with hits kept by preference.

SMILES	A1 apoptosis 2	T cruzi intra	INS-1E ATP HTS
C/C=C\C=C/C1OC(O)(C(CC)C(=O)NC/C=C\C=C(\C)C(OC)C(C)C2OC(\C=C/C=C\C=C(\C)C(=O)c3c(O)cc[nH]c3=O)C(O)C2O)C(O)C(O)C1(C)C (stereo not given)	n	x	x
COc1ccc(S(=O)(=O)Nc2ccc3c(c2)CC(=O)N([C@H](C)CO)C[C@@H](C)[C@@H](CN(C)S(=O)(=O)c2ccccc2)O3)cc1	n	74	n
Cc1ccc(S(=O)(=O)Nc2ccc3c(c2)C(=O)N([C@H](C)CO)C[C@@H](C)[C@H](CN(C)Cc2ccc(C(=O)O)cc2)O3)cc1	x	n	n
C[C@@H]1CCCCO[C@H](CN(C)Cc2ccc(C(=O)Nc3ccccc3N)cc2)[C@@H](C)CN([C@H](C)CO)C(=O)c2cc(NS(=O)(=O)c3cccs3)ccc2O1	n	n	n
O=C(CCCCCCC(=O)Nc1ccccc1O)N/N=C/c1ccc(C(=O)O)cc1	x	n	n
C[C@@H]1CN([C@H](C)CO)C(=O)Cc2cc(NC(=O)Nc3cccc4ccccc34)ccc2O[C@@H]1CN(C)CC1CCCCC1	n	n	n
C[C@@H]1CN([C@@H](C)CO)C(=O)Cc2cc(NC(=O)Cc3cn(C)c4ccccc34)ccc2O[C@@H]1CN(C)Cc1ccccc1	n	n	n
COC(=O)CCCCCCC(=O)N/N=C/c1ccc(-n2ccnc2)cc1	n	n	n
C[C@H](CO)N1C[C@H](C)[C@H](CN(C)Cc2ccc(-c3ccccc3)cc2)Oc2ccc(NC(=O)Nc3ccc(C(F)(F)F)cc3)cc2CC1=O	x	65	n
C[C@H]1CN([C@@H](C)CO)C(=O)Cc2cc(NC(=O)CCN3CCOCC3)ccc2O[C@H]1CN(C)S(=O)(=O)c1ccc(F)cc1	x	n	n
C[C@H](CO)N1C[C@H](C)[C@H](CN(C)S(=O)(=O)c2ccc(Cl)cc2)Oc2c(NC(=O)Nc3ccccc3)cccc2C1=O	x	n	n
Cc1noc(C)c1S(=O)(=O)Nc1ccc2c(c1)CC(=O)N([C@@H](C)CO)C[C@H](C)[C@H](CN(C)Cc1ccc(C(F)(F)F)cc1)O2	x	n	n
COc1ccc(S(=O)(=O)Nc2ccc3c(c2)C(=O)N([C@@H](C)CO)C[C@@H](C)[C@H](CN(C)C(=O)NC2CCCCC2)O3)cc1	x	n	n
O=C(O)CCCCCC(=O)N/N=C/CCC1CCCCC1	n	n	n
C[C@@H]1CCCCO[C@@H](CN(C)S(=O)(=O)c2cccs2)[C@@H](C)CN([C@@H](C)CO)C(=O)c2cc(NC(=O)CCCN(C)C)ccc2O1	n	x	x
COC(=O)CCCCCCC(=O)N/N=C/[C@H](O)[C@@H](O)[C@@H](O)[C@H](O)CO	n	n	n
COc1ccc(S(=O)(=O)N(C)C[C@@H]2Oc3ncc(C#Cc4ccc(C(F)(F)F)cc4)cc3C(=O)N([C@H](C)CO)C[C@@H]2C)cc1	x	82	n
C[C@@H]1CN([C@@H](C)CO)C(=O)c2cccc(NC(=O)c3ccncc3)c2O[C@H]1CN(C)Cc1ccc(-c2ccccc2)cc1	x	83	n
C[C@@H]1CN([C@H](C)CO)C(=O)c2cccc(NS(=O)(=O)c3cccs3)c2O[C@@H]1CN(C)C(=O)Nc1ccc(C(F)(F)F)cc1	n	71	n
Cc1ccc(S(=O)(=O)Nc2ccc3c(c2)C(=O)N([C@@H](C)CO)C[C@H](C)[C@H](CN(C)Cc2ccc(C(=O)O)cc2)O3)cc1	x	n	n
C[C@@H]1CN([C@@H](C)CO)C(=O)c2cccc(NC(=O)Nc3ccc(C(F)(F)F)cc3)c2O[C@H]1CN(C)S(=O)(=O)c1ccc(F)cc1	n	n	n
C[C@@H]1CN([C@@H](C)CO)C(=O)Cc2cc(NC(=O)Nc3ccccc3)ccc2O[C@@H]1CN(C)Cc1ccc(-c2ccccc2)cc1	n	62.4	n
C#CCOc1ccc(/C=N/NC(=O)c2cccc(C(=O)NO)c2)cc1	n	n	n
C[C@@H]1CN([C@H](C)CO)C(=O)Cc2cc(N(C)C)ccc2O[C@H]1CN(C)Cc1ccc2c(c1)OCO2	n	69	n
CCCNc1ncnc2ccccc12	n	x	x
SMILES	A1 apoptosis 2	T cruzi intra	INS-1E ATP HTS
C[C@@H]1CN([C@@H](C)CO)C(=O)c2cc(NC(=O)Cc3cn(C)c4ccccc34)ccc2O[C@H]1CN(C)Cc1ccc(C(F)(F)F)cc1	n	82	n
[N-]=[N+]=NCc1ccccc1C[C@]1(C(=O)N2CCOCC2)N=C(c2ccc(OCCCO)cc2)O[C@H]1c1ccccc1	n	x	x
Cc1noc(C)c1S(=O)(=O)Nc1ccc2c(c1)CC(=O)N([C@@H](C)CO)C[C@H](C)[C@@H](CN(C)Cc1ccccc1)O2	n	n	n
O=C(N/N=C/c1ccc2c(c1)OCCO2)c1ccccc1O	n	n	n
C[C@H](CO)N1C[C@H](C)[C@H](CN(C)S(=O)(=O)c2cccs2)Oc2ncc(C#Cc3cccc(F)c3)cc2C1=O	x	71	x
C[C@H](CO)N1C[C@H](C)[C@@H](CN(C)S(=O)(=O)c2ccc(Cl)cc2)Oc2c(NC(=O)Nc3ccc(C(F)(F)F)cc3)cccc2C1=O	n	n	n
Cc1noc(C)c1S(=O)(=O)Nc1ccc2c(c1)C(=O)N([C@@H](C)CO)C[C@H](C)[C@@H](CN(C)Cc1ccc(-c3ccccc3)cc1)O2	x	n	n
O=C(N/N=C/c1ccc(N2CCCC2)cc1)c1ccccc1O	x	n	n
C[C@@H]1CN([C@H](C)CO)C(=O)Cc2cc(NC(=O)Nc3ccc(C(F)(F)F)cc3)ccc2O[C@@H]1CN(C)Cc1ccc(C(=O)Nc2ccccc2N)cc1	n	83.4	n
O=C(CCCCCC(=O)N/N=C/c1ccc([N+](=O)[O-])s1)NO	x	64	n
C[C@H]1CN([C@@H](C)CO)C(=O)c2cccc(NC(=O)c3ccncc3)c2O[C@H]1CN(C)Cc1ccncc1	x	n	n
C[C@H]1CN([C@@H](C)CO)C(=O)c2cccc(NS(=O)(=O)c3ccc(F)cc3)c2O[C@H]1CN(C)Cc1ccc(C(=O)Nc2ccccc2N)cc1	n	60	n
C[C@@H]1CN([C@H](C)CO)C(=O)c2cc(NC(=O)Cc3cn(C)c4ccccc34)ccc2O[C@@H]1CN(C)C(=O)Nc1ccc(C(F)(F)F)cc1	x	81	n
C[C@@H]1CCCCO[C@H](CN(C)C)[C@H](C)CN([C@@H](C)CO)C(=O)c2cc(NC(=O)C3CCCCC3)ccc2O1	n	x	x
COCCOC(=O)N1C(=O)[C@@]2(c3ccccc31)[C@H](C(=O)N1CCc3cc(OC)c(OC)cc3C1)[C@H]1C(=O)O[C@H](c3ccccc3)[C@H](c3ccccc3)N1[C@@H]2c1ccccc1OCCO	n	x	x
O=C(CCCCCC(=O)N/N=C/c1ccncc1Br)NO	n	x	x
C[C@H](CO)N1C[C@H](C)[C@@H](CN(C)Cc2ccc(Oc3ccccc3)cc2)Oc2c(NC(=O)c3ccncc3)cccc2C1=O	n	66	n
C[C@@H]1CCCCO[C@H](CN(C)Cc2ccc(C(F)(F)F)cc2)[C@H](C)CN([C@@H](C)CO)C(=O)c2cc(NS(=O)(=O)c3ccc(Cl)cc3)ccc2O1	n	x	x
Cc1ncc(CO)c(/C=N/NC(=O)CCCCCCC(=O)O)c1O	n	n	n
Cc1ccc(S(=O)(=O)Nc2ccc3c(c2)C(=O)N([C@H](C)CO)C[C@@H](C)[C@@H](CN(C)Cc2ccc(C(F)(F)F)cc2)O3)cc1	x	59.6	n
COc1ccc(O)c(/C=N/NC(=O)c2ccccc2O)c1	n	n	n

Bioassay records from PubChem.
